We go through five compounds from ChEMBL document CHEMBL1139499, “Nucleotides and pronucleotides of 2,2-bis(hydroxymethyl)methylenecyclopropane analogues of purine nucleosides: synthesis and antiviral activity” (J Med Chem, 2005).

Bounds are passed on as bounds.

A word on the EC50: it is the midpoint of the concentration-response curve. Lower therefore signals an effect from little substance. The term CC50 denotes the concentration giving 50% cytotoxicity. Read a low CC50 as greater toxicity to the cells.

The test system of assay [1] is Hepatitis B virus. The assay is described as follows: Effective concentration required to inhibit hepatitis B virus replication in 2.2.15 cells in DNA hybridization assay. The settings on record: HepG2 2.2.15. The class given is functional, organism-based. In outline:
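HBV assayed in 2.2.15 cells by DNA hybridization. CC50 values are those from the EBV/H-1 cytotoxicity determination, run in CEM cells. Single experiments unless specified otherwise.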

Assay [2] concerns Human alphaherpesvirus 1. The assay can be described thus: Effective concentration required to inhibit herpes simplex virus 1 in HFF cells in cytopathic effect (CPE) assay. It counts as functional, organism-based. The settings on record: Human alphaherpesvirus 1, HFF. The gist of the method:
(§1)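 HSV-1 and HSV-2 assayed in HFF cells by cytopathic effect (CPE) inhibition and by plaque reduction. Cytotoxicity measured in HFF cells. Single experiments unless specified otherwise.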
On the technique in general: Protection from cytopathic effect is a common read-out in antiviral testing.

Assay [3] can be described thus: Effective concentration required to inhibit varicella zoster virus replication in HFF cells. It counts as functional, cell-based. The settings on record: Human alphaherpesvirus 3, HFF. The gist of the method: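 VZV assayed in HFF cells by cytopathic effect (CPE) inhibition or by plaque reduction. Single experiments unless specified otherwise.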
Assay [4] relates to HFF. The assay is described as follows: Cytotoxic concentration against towne strain of human cytomegalovirus infected HFF cells of human (visual cytotoxicity). It counts as functional. The gist of the method: (§2)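 Human CMV (Towne and AD169 strains) grown in HFF cell culture; antiviral effect read by plaque reduction or by cytopathic effect (CPE) inhibition. Cytotoxicity measured in HFF cells. Single experiments unless specified otherwise.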

Assay [5] deals with Human betaherpesvirus 5. The assay is described as follows: Effective concentration for antiviral activity against towne strain of human cytomegalovirus in plaque reduction assay. It counts as functional, organism-based. The gist of the method:
as §2
Background: Plaque reduction counts the foci of infection that form in a cell layer.

For assay [6], the system named is Human betaherpesvirus 5. The assay is described as follows: Effective concentration for antiviral activity against AD169 strain of human cytomegalovirus in plaque reduction assay. The class given is functional, organism-based. The gist of the method: as §2
In assay [7] the test system is Daudi. The assay is described as follows: Cytotoxic concentration to inhibit replication in daudi cells. It counts as functional. The settings on record: Homo sapiens.
Assay [8] has as its system MEF. The assay can be described thus: Cytotoxic concentration against murine cytomegalovirus infected MEF cells. The class given is functional. The settings on record: Mus musculus.
In assay [9] the test system is Human alphaherpesvirus 1. The assay is described as follows: Effective concentration required to inhibit herpes simplex virus 1 in vero cells in plaque reduction assay. The class given is functional, organism-based. The settings on record: Human alphaherpesvirus 1, Vero. In outline:
(§3)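 HSV-1 and HSV-2 assayed in Vero cells by plaque reduction. Single experiments unless specified otherwise.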

In assay [10] the test system is Human alphaherpesvirus 2. The assay is described as follows: Effective concentration required to inhibit herpes simplex virus 2 in HFF cells in cytopathic effect (CPE) assay. The class given is functional, organism-based. The settings on record: Human alphaherpesvirus 2, HFF. In outline: as §1
Assay [11] relates to KB (Homo sapiens). The assay can be described thus: Cytotoxic concentration required to inhibit KB cells.
Assay [12] concerns HFF. The assay is described as follows: Cytotoxic concentration against AD169 strain of human cytomegalovirus infected HFF cells of human (by neutral red uptake). The class given is functional.
Assay [13] has as its system Human alphaherpesvirus 1. The assay is described as follows: Effective concentration required to inhibit herpes simplex virus 1 in BSC-1 cells in ELISA. The class given is functional, organism-based. The settings on record: Human alphaherpesvirus 1, BSC-1. The gist of the method: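 HSV-1 assayed in BSC-1 cells with ELISA read-out; cytotoxicity in these assays determined in KB cells. Single experiments unless specified otherwise.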

In assay [14] the test system is Human gammaherpesvirus 4. The assay is described as follows: Effective concentration required to inhibit Epstein-barr virus replication in H-1 cells in DNA hybridization assay. The class given is functional, organism-based. The settings on record: human gammaherpesvirus 4, H-1. In outline: (§4)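 EBV assayed in H-1 cells by DNA hybridization. Cytotoxicity determined separately in CEM cells. Single experiments unless specified otherwise.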

Assay [15] deals with Human alphaherpesvirus 2. The assay can be described thus: Effective concentration required to inhibit herpes simplex virus 2 in vero cells in plaque reduction assay. The class given is functional, organism-based. The settings on record: Human alphaherpesvirus 2, Vero. In outline: as §3
Assay [16] can be described thus: Cytotoxic concentration to inhibit replication in H-1 cells (in CEM cells). It counts as functional. The settings on record: Homo sapiens, CCRF-CEM. In outline:
as §4

Assay [17] concerns Human gammaherpesvirus 4. The assay is described as follows: Effective concentration required to inhibit Epstein-barr virus replication in daudi cells in viral capsid immunofluorescence ELISA. The class given is functional, organism-based. The settings on record: human gammaherpesvirus 4, Daudi. For orientation: An ELISA detects its analyte on a solid surface through an enzyme-linked reagent.

Assay [18] deals with HFF. The assay can be described thus: Cytotoxic concentration against AD169 strain of human cytomegalovirus infected HFF cells of human (by cytopathic effect inhibition assay). The class given is functional. In outline:
as §2

Assay [19] deals with HFF. The assay can be described thus: Cytotoxic concentration to inhibit Herpes simplex virus 1 infected HFF cells. The settings on record: Homo sapiens. The class given is functional. The gist of the method: as §1
Assay [20] relates to HFF. The assay is described as follows: Cytotoxic concentration to inhibit Herpes simplex virus 2 infected HFF cells. It counts as functional. The settings on record: Homo sapiens. In outline:
as §1

For `Nc1ncnc2c1ncn2/C=C1/CC1(CO)CO`, the EC50 in assay [1] was above 10 µM; in [2], above 404 µM; in [3], above 404 µM; in assay [5] it was 2.4 µM; in assay [6], 11.7 µM; in assay [9], above 50 µM. In addition, the EC50 in [10] is above 404 µM; in assay [13], 50 µM; in [14] it was above 20 µM; in assay [15], above 50 µM. In addition, the 50% cytotoxic concentration (CC50) is above 100 µM in assay [4]; above 202 µM in assay [7]; above 404 µM in [8]; above 100 µM in assay [11]; above 404 µM in assay [12]; above 50 µM in assay [16].
Regarding `Nc1nc(O)c2ncn(/C=C3\CC34COP(=O)(O)OC4)c2n1` (configuration not stated), the 50% effective concentration (EC50) was above 20 µM in assay [1]; above 150 µM in assay [17]; above 299 µM in assay [2]; above 299 µM in [3]; above 100 µM in assay [5]; above 299 µM in [6]. Moreover, the concentration giving a half-maximal response (EC50) in [9] was above 50 µM; in assay [10], above 299 µM; in [13] it was above 100 µM; in [14], above 20 µM; in assay [15], 50 µM. Further, the 50% cytotoxic concentration (CC50) was above 100 µM in [4]; above 299 µM in assay [18]; above 150 µM in assay [7]; above 100 µM in assay [11]; above 100 µM in assay [16].
Consider `COC(=O)C(C)NP(=O)(OCC1(CO)C/C1=C\n1cnc2c(O)nc(N)nc21)Oc1ccccc1` (configuration not stated), for which the 50% effective concentration (EC50) in [1] was above 10 µM; in [17], above 99 µM; in assay [2] it was above 198 µM; in assay [3] it was above 198 µM; in assay [5], above 100 µM; in assay [6], above 198 µM. For the same compound, the EC50 in assay [9] was above 50 µM; in assay [10], above 198 µM; in [13], 70 µM; in [14], above 20 µM; in [15], above 50 µM. Further, the CC50 was above 100 µM in [4]; above 198 µM in [18]; above 198 µM in assay [7]; above 100 µM in [11]; above 100 µM in [16].
As for `COC(=O)C(C)NP(=O)(OCC1(CO)C/C1=C\n1cnc2c(N)ncnc21)Oc1ccccc1` (configuration not stated), the half-maximal effective concentration (EC50) in assay [1] is above 20 µM; in assay [17], above 102 µM; in [2], above 205 µM; in assay [3], above 205 µM; in assay [5] it was above 100 µM; in [6] it was above 205 µM. Moreover, the EC50 in assay [9] was above 30 µM; in assay [10], above 205 µM; in assay [13] it was above 100 µM; in assay [14], above 20 µM; in assay [15], above 30 µM. Further, the 50% cytotoxic concentration (CC50) was above 100 µM in assay [4]; above 205 µM in assay [18]; above 102 µM in [7]; above 100 µM in [11]; above 25 µM in assay [16].
For the compound `COC(=O)C(C)NP(=O)(OCC1(CO)C/C1=C/n1cnc2c(N)ncnc21)Oc1ccccc1` (configuration not stated), the EC50 in [1] is 12.8 µM; in assay [17], above 102 µM; in [2] it was 21.1 µM; in assay [3], above 41 µM; in assay [5], 3 µM; in assay [6] it was 18.4 µM. Also, the EC50 was above 40 µM in [9]; 22.1 µM in assay [10]; 55 µM in assay [13]; 3 µM in assay [14]; above 40 µM in [15]. For the same compound, the CC50 was 32 µM in assay [4]; 200 µM in assay [19]; above 102 µM in [7]; 3.5 µM in [11]; 200 µM in assay [12]; 200 µM in [20]. The CC50 in [16] was 3.8 µM.
